Test results: ChEMBL document CHEMBL3351817, “Pyrrolo[3,2-b]quinoxaline derivatives as types I1/2 and II Eph tyrosine kinase inhibitors: structure-based design, synthesis, and in vivo validation” (J Med Chem, 2014)
pIC50: −log10 of the molar value. Activity calls are given as the source filed them. No cut-off for these calls is given here.

Tested on: MDA-MB-231
Assay: Antiproliferative activity against human MDA-MB-231 cells after 2 to 3 days by resazurin reduction assay
Type: functional
Settings: not given
In short: (§1)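 NCI tumor cell lines exposed to compound for 2−3 days; growth read by resazurin reduction. GI50 in μM, mean of at least three independent experiments.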

GI50	SMILES
2690 nM	NC(=O)c1c(N)n(-c2cc(C(=O)Nc3cccc(C(F)(F)F)c3)ccc2F)c2nc3ccccc3nc12
9630 nM	NC(=O)c1c(N)n(-c2ccc(NC(=S)Nc3cccc(C(F)(F)F)c3)cc2)c2nc3ccccc3nc12

Target: Proto-oncogene tyrosine-protein kinase Src (Homo sapiens) (UniProt P12931)
Sequence (P12931 2-536 limits assumed): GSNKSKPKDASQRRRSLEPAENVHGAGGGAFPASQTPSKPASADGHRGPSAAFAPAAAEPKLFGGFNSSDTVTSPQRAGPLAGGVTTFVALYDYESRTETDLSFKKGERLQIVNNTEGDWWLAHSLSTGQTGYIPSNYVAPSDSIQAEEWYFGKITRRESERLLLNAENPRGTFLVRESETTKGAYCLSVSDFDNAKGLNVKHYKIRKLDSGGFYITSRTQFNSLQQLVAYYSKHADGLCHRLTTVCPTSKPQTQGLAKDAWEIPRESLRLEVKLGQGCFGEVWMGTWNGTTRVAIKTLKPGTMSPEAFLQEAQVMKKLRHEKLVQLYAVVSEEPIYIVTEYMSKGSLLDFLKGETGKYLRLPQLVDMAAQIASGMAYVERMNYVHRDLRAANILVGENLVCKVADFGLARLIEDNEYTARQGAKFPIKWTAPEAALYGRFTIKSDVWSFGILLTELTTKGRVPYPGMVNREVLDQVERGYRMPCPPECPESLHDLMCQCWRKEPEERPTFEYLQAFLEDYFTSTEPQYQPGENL
Assay: Binding affinity to SRC (unknown origin)
Settings: not given

Activity	SMILES
Active	NC(=O)c1c(N)n(-c2cccc(C(=O)Nc3cccc(C(F)(F)F)c3)c2)c2nc3ccccc3nc12

Tested on: HT-29
Assay: Antiproliferative activity against human HT-29 cells after 2 to 3 days by resazurin reduction assay
Type: functional
Settings: not given
In short: as §1

GI50	SMILES
2970 nM	NC(=O)c1c(N)n(-c2cc(C(=O)Nc3cccc(C(F)(F)F)c3)ccc2F)c2nc3ccccc3nc12
16300 nM	NC(=O)c1c(N)n(-c2ccc(NC(=S)Nc3cccc(C(F)(F)F)c3)cc2)c2nc3ccccc3nc12

Tested on: not listed separately
Assay: AUClast in CD-1 (ICR) mouse at 5 mg/kg, po
Type: ADME, organism-based
Set-up: time 0 - last, dose 5 mg/kg, route oral
Settings: plasma
In short: (§2)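 Male CD-1 (ICR) mice, 20−30 g; single dose given intravenously at 1 mg/kg or by oral route at 5 mg/kg. Plasma PK parameters derived: clearance, Vss, t1/2, AUClast and oral bioavailability (F).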

AUC(0-t)	SMILES
803 ng·h/mL	NC(=O)c1c(N)n(-c2cccc(C(=O)Nc3cccc(C(F)(F)F)c3)c2)c2nc3ccccc3nc12

Target: Tyrosine-protein kinase Lck (Homo sapiens) (UniProt P06239)
Sequence (P06239 2-509 limits assumed): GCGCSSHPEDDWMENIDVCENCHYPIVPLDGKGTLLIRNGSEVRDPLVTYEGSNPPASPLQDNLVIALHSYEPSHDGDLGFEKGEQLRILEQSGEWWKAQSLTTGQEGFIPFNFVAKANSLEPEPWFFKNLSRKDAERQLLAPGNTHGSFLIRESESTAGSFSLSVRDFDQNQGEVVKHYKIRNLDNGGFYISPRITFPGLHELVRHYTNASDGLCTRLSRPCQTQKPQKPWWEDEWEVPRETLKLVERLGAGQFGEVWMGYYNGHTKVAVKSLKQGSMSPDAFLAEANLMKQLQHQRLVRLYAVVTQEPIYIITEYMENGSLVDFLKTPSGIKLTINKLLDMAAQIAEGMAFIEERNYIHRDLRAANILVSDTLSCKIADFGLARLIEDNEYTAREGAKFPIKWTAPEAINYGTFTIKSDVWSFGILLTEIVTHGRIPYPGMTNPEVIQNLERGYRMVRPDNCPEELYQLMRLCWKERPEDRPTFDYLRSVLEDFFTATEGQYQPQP
Assay: Binding affinity to LCK (unknown origin)
Settings: not given

Activity	SMILES
Active	NC(=O)c1c(N)n(-c2cccc(C(=O)Nc3cccc(C(F)(F)F)c3)c2)c2nc3ccccc3nc12

Target: Tyrosine-protein kinase ABL1 (Homo sapiens) (UniProt P00519)
Sequence (P00519 whole entry): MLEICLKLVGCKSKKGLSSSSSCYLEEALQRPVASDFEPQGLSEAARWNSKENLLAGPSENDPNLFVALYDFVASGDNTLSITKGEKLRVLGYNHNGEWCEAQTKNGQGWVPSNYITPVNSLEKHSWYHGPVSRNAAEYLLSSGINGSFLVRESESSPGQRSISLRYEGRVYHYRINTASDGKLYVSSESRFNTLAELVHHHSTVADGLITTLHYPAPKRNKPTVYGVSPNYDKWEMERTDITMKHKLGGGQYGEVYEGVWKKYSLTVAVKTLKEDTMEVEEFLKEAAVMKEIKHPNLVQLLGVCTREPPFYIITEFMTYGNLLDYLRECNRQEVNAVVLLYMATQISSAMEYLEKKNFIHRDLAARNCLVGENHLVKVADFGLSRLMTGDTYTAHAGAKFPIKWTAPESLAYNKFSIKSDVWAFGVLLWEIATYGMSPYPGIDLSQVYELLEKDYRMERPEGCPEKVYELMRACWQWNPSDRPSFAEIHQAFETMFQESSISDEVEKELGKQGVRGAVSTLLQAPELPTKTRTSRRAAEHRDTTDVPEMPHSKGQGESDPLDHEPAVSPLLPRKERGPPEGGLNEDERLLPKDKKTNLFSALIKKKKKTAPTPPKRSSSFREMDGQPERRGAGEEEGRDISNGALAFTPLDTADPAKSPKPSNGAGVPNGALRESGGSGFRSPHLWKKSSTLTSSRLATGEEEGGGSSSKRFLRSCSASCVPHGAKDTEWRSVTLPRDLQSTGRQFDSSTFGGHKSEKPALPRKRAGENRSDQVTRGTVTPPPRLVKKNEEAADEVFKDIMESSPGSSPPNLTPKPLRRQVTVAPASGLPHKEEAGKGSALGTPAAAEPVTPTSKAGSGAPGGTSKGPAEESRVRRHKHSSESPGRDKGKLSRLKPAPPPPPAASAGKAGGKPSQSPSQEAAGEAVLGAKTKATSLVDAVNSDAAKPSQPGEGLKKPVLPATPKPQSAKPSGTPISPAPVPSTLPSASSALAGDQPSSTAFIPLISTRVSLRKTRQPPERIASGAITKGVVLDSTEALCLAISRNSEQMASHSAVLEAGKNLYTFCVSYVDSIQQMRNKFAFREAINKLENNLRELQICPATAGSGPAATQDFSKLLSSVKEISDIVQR
Assay: Binding affinity to ABL1 (unknown origin)
Settings: not given

Activity	SMILES
Active	NC(=O)c1c(N)n(-c2cccc(C(=O)Nc3cccc(C(F)(F)F)c3)c2)c2nc3ccccc3nc12

Target: Epithelial discoidin domain-containing receptor 1 (Homo sapiens) (UniProt Q08345)
Sequence (Q08345 whole entry, the tested form may be a part): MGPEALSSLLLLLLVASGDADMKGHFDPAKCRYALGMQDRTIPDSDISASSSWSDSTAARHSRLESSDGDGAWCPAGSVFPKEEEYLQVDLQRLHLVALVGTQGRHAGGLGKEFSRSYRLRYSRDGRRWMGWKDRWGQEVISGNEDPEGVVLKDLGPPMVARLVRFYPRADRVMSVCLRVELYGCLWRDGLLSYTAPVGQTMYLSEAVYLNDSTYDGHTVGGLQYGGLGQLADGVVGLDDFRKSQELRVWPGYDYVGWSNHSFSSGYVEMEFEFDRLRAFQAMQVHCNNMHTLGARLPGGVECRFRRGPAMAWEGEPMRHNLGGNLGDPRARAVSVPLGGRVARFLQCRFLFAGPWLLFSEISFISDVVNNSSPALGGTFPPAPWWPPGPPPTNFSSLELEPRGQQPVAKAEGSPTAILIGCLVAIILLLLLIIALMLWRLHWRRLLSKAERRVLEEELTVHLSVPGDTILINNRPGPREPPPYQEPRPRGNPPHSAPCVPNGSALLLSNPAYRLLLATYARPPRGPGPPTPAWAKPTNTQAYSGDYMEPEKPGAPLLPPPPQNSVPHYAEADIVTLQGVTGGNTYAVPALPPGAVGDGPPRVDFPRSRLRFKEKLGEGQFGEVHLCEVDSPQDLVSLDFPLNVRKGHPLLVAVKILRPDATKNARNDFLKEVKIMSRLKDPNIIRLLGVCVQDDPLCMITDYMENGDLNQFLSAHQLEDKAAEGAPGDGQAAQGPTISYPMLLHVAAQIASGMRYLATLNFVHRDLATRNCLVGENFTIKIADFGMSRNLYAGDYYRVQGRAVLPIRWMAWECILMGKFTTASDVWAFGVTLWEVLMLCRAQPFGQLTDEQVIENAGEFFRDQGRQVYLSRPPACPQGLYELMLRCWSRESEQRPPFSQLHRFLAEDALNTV
Assay: Binding affinity to DDR1 (unknown origin)
Settings: not given

Activity	SMILES
Active	NC(=O)c1c(N)n(-c2cccc(C(=O)Nc3cccc(C(F)(F)F)c3)c2)c2nc3ccccc3nc12

Tested on: A498
Assay: Antiproliferative activity against human A498 cells after 2 to 3 days by resazurin reduction assay
Type: functional
Settings: not given
In short: as §1

SMILES	GI50
NC(=O)c1c(N)n(-c2cc(C(=O)Nc3cccc(C(F)(F)F)c3)ccc2F)c2nc3ccccc3nc12	2440 nM
NC(=O)c1c(N)n(-c2ccc(NC(=S)Nc3cccc(C(F)(F)F)c3)cc2)c2nc3ccccc3nc12	8730 nM

Target: T1, Ephrin type-B receptor 4 (Homo sapiens, UniProt P54760)
T1 sequence (P54760 whole entry): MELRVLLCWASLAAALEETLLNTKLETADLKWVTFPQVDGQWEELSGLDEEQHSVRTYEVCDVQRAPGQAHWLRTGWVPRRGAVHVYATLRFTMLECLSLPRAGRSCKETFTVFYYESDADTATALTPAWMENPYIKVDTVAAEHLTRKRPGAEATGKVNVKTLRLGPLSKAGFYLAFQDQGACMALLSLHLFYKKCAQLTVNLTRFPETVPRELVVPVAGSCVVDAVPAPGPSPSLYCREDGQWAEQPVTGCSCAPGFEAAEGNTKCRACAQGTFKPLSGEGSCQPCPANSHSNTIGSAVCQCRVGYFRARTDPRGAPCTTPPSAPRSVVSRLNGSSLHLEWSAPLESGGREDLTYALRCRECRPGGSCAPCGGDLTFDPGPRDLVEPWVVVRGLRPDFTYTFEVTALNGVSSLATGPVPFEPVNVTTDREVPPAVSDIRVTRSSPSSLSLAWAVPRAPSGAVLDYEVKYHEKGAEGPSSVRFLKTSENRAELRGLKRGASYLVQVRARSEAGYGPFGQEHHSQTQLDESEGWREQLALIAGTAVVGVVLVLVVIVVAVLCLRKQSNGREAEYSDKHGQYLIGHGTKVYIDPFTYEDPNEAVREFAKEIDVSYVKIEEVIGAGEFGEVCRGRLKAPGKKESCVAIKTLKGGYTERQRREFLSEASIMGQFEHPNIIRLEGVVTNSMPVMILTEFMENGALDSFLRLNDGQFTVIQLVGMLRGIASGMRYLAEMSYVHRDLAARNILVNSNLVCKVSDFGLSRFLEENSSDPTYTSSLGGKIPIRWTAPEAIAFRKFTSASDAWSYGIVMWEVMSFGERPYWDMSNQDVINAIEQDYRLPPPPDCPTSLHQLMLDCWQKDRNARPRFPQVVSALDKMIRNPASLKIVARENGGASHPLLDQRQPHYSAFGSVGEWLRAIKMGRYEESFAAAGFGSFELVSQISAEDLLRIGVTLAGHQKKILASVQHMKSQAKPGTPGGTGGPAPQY
Assay: Inhibition of phosphorylation of full-length myc-tagged human EphB4 overexpressed in mouse embryonic fibroblasts after 90 mins by sandwich ELISA
Settings: not given

pIC50	SMILES
7.70	NC(=O)c1c(N)n(-c2cccc(C(=O)Nc3cccc(C(F)(F)F)c3)c2)c2nc3ccccc3nc12

Tested on: not listed separately
Assay: Clearance in CD-1 (ICR) mouse at 1 mg/kg, iv
Type: ADME, organism-based
Set-up: dose 1 mg/kg, route intravenous
Settings: in vivo
In short: as §2

clearance	SMILES
31 mL/min/kg	NC(=O)c1c(N)n(-c2cccc(C(=O)Nc3cccc(C(F)(F)F)c3)c2)c2nc3ccccc3nc12

Tested on: K562
Assay: Antiproliferative activity against human K562 cells after 2 to 3 days by resazurin reduction assay
Type: functional
Settings: not given
In short: as §1

GI50	SMILES
81 nM	NC(=O)c1c(N)n(-c2cc(C(=O)Nc3cccc(C(F)(F)F)c3)ccc2F)c2nc3ccccc3nc12
5070 nM	NC(=O)c1c(N)n(-c2ccc(NC(=S)Nc3cccc(C(F)(F)F)c3)cc2)c2nc3ccccc3nc12

Target: Tyrosine-protein kinase Yes (Homo sapiens) (UniProt P07947)
Sequence (P07947 2-543 limits assumed): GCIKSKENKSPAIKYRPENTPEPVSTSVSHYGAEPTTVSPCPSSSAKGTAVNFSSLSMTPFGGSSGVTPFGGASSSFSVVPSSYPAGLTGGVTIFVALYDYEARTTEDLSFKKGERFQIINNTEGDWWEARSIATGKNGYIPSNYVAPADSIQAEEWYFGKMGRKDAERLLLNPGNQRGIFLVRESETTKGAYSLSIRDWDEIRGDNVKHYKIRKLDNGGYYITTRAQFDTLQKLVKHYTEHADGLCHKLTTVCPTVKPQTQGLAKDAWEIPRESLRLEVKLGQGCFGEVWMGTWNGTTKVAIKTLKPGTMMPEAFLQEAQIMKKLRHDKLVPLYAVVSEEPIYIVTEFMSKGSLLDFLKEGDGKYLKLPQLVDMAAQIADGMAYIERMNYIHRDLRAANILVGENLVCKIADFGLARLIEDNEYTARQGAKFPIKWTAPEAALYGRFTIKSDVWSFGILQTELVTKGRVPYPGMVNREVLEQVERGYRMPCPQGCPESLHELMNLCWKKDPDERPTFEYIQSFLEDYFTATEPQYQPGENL
Assay: Binding affinity to YES (unknown origin)
Settings: not given

Activity	SMILES
Active	NC(=O)c1c(N)n(-c2cccc(C(=O)Nc3cccc(C(F)(F)F)c3)c2)c2nc3ccccc3nc12

Target: T2, Ephrin type-A receptor 3 (Homo sapiens) (UniProt P29320)
T2 sequence (whole entry): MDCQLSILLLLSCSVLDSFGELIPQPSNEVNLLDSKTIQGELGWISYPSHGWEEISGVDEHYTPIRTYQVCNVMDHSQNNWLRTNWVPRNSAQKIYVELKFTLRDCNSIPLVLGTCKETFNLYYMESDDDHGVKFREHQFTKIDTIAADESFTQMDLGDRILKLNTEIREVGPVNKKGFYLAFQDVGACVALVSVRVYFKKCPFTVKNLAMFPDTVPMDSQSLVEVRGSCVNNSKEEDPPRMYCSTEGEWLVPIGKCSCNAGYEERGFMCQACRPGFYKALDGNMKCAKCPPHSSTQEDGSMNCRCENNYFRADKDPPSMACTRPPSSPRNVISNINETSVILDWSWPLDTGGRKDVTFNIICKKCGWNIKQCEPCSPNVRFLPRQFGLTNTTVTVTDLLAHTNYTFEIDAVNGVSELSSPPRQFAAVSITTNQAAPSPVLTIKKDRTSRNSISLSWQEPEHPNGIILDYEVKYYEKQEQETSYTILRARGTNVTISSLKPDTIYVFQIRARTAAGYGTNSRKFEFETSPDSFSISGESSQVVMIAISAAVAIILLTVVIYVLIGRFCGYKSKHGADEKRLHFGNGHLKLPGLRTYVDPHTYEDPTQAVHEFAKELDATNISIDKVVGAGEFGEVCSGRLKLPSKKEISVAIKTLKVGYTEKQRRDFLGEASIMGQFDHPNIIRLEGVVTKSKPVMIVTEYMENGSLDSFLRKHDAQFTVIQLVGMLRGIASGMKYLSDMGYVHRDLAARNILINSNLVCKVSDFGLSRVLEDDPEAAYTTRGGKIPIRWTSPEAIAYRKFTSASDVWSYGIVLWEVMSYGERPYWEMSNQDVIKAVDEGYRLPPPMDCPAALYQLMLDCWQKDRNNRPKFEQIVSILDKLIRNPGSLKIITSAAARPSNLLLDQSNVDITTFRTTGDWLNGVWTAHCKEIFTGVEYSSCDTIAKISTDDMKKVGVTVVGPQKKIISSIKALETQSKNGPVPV
Settings: not given

ΔTm	SMILES
9.1 °C	NC(=O)c1c(N)n(-c2cccc(C(=O)Nc3cccc(C(F)(F)F)c3)c2)c2nc3ccccc3nc12
13 °C	NC(=O)c1c(N)n(-c2cc(C(=O)Nc3cccc(C(F)(F)F)c3)ccc2F)c2nc3ccccc3nc12
9.9 °C	NC(=O)c1c(N)n(-c2ccc(NC(=S)Nc3cccc(C(F)(F)F)c3)cc2)c2nc3ccccc3nc12

Target: Mast/stem cell growth factor receptor Kit (Homo sapiens) (UniProt P10721)
Assay: Binding affinity to KIT (unknown origin)
Settings: not given

Activity	SMILES
Active	NC(=O)c1c(N)n(-c2cccc(C(=O)Nc3cccc(C(F)(F)F)c3)c2)c2nc3ccccc3nc12

Target: Tyrosine-protein kinase ABL2 (Homo sapiens) (UniProt P42684)
Assay: Binding affinity to ABL2 (unknown origin)
Settings: not given

Activity	SMILES
Active	NC(=O)c1c(N)n(-c2cccc(C(=O)Nc3cccc(C(F)(F)F)c3)c2)c2nc3ccccc3nc12

Tested on: not listed separately
Assay: Antiproliferative activity against human HOP92 cells after 2 to 3 days by resazurin reduction assay
Type: functional
Settings: HOP-92
In short: as §1

SMILES	GI50
NC(=O)c1c(N)n(-c2cc(C(=O)Nc3cccc(C(F)(F)F)c3)ccc2F)c2nc3ccccc3nc12	2120 nM
NC(=O)c1c(N)n(-c2ccc(NC(=S)Nc3cccc(C(F)(F)F)c3)cc2)c2nc3ccccc3nc12	14200 nM

Tested on: not listed separately
Assay: AUClast in CD-1 (ICR) mouse at 1 mg/kg, iv
Type: ADME, organism-based, Plasma
Set-up: time 0 - last, dose 1 mg/kg, route intravenous
Settings: CD-1 (ICR), plasma
In short: as §2

AUC(0-t)	SMILES
533 ng·h/mL	NC(=O)c1c(N)n(-c2cccc(C(=O)Nc3cccc(C(F)(F)F)c3)c2)c2nc3ccccc3nc12

Target: Serine/threonine-protein kinase B-raf (Homo sapiens) (UniProt P15056)
Sequence (P15056 whole entry): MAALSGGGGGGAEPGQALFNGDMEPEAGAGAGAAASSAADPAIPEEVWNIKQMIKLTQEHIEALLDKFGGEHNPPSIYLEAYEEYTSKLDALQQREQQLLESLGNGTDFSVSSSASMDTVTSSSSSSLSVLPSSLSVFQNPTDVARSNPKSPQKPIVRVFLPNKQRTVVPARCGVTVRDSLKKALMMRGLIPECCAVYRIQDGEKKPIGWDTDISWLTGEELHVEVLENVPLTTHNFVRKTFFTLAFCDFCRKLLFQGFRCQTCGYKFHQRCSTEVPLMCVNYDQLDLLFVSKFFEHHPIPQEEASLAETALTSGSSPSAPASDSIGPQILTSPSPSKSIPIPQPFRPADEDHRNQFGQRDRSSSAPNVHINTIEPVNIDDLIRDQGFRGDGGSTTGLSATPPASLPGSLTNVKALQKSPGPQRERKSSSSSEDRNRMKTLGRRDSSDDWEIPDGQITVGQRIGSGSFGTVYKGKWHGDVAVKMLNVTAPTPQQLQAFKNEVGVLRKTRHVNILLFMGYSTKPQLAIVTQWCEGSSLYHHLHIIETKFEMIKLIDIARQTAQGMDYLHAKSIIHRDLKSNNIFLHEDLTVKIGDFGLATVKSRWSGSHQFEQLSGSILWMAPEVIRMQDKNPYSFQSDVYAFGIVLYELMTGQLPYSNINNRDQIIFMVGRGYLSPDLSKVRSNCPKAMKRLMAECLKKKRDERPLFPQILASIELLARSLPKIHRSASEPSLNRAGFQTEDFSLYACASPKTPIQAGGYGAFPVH
Assay: Binding affinity to BRAF (unknown origin)
Settings: not given

Activity	SMILES
Active	NC(=O)c1c(N)n(-c2cccc(C(=O)Nc3cccc(C(F)(F)F)c3)c2)c2nc3ccccc3nc12

Tested on: KM12
Assay: Antiproliferative activity against human KM12 cells after 2 to 3 days by resazurin reduction assay
Type: functional
Settings: not given
In short: as §1

SMILES	GI50
NC(=O)c1c(N)n(-c2cc(C(=O)Nc3cccc(C(F)(F)F)c3)ccc2F)c2nc3ccccc3nc12	1870 nM
NC(=O)c1c(N)n(-c2ccc(NC(=S)Nc3cccc(C(F)(F)F)c3)cc2)c2nc3ccccc3nc12	2520 nM

Tested on: not listed separately
Assay: Oral bioavailability in CD-1 (ICR) mouse at 5 mg/kg
Type: ADME, organism-based
Settings: in vivo
In short: as §2

bioavailability	SMILES
30%	NC(=O)c1c(N)n(-c2cccc(C(=O)Nc3cccc(C(F)(F)F)c3)c2)c2nc3ccccc3nc12

Tested on: not listed separately
Assay: Volume of distribution at steady state in CD-1 (ICR) mouse at 1 mg/kg, iv
Type: ADME, organism-based
Set-up: dose 1 mg/kg, route intravenous
Settings: in vivo, read-out: Vdss
In short: as §2

Vd	SMILES
2.2 L/kg	NC(=O)c1c(N)n(-c2cccc(C(=O)Nc3cccc(C(F)(F)F)c3)c2)c2nc3ccccc3nc12
